A selection: hits, their analogues and other compounds. The true share with any hit is near 2.3%.
TRPC4 PAM: allosterically enhances the mouse TRPC4 cation channel; Q9QUQ5; HEK293 TRPC4beta/mu-opioid, DAMGO EC20, Fluo-4 Ca2+ flux; stronger effect = higher value; B-score at 10 µM; 310,000 compounds, 0.42% hits; AID 2227;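 active = B-score of calcium response area above 5 SD of library B-scores, with initial fluorescence ratio within 5 SD of library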;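 note: B-score of integrated fluorescence ratio over time as area under calcium response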
TRPC4 act: opens the mouse TRPC4 cation channel; Q9QUQ5; B-score at 10 µM; HEK293 TRPC4beta/mu-opioid, Fluo4 calcium fluorescence; stronger effect = higher value; 310,000 compounds, 0.49% hits; AID 2237;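 active = B-score above 5 SD of library B-scores, and initial fluorescence ratio not above library mean plus 5 SD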;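 note: positive B-score marks a calcium rise read as TRPC4 activation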
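Technique: kinetic Fluo4 calcium fluorescence; Test system: TRPC4beta and mu-opioid receptor HEK293 stable cells; Measure: B-scored integrated calcium fluorescence ratio; Benchmarks: low control buffer alone, high control maximal DAMGO; Schedule: 45 min room-temperature Fluo4 loading, 110 s read.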
TRPC6 inhibitor: blocks the mouse TRPC6 cation channel; AID 2553; Q61143; B-score at 10 µM; 310,000 compounds, 1.1% hits; HEK293-TRPC6, membrane potential dye, ACh-evoked depolarization; stronger effect = lower value;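 active = B-score under library mean minus 3 SD, initial fluorescence not abnormally high, positive integrated signal ratio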;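 note: B-score derived from integrated fluorescence ratio over the kinetic read; more negative B-score means stronger inhibition of depolarization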
Target sequence (Q61143 whole entry, looked up): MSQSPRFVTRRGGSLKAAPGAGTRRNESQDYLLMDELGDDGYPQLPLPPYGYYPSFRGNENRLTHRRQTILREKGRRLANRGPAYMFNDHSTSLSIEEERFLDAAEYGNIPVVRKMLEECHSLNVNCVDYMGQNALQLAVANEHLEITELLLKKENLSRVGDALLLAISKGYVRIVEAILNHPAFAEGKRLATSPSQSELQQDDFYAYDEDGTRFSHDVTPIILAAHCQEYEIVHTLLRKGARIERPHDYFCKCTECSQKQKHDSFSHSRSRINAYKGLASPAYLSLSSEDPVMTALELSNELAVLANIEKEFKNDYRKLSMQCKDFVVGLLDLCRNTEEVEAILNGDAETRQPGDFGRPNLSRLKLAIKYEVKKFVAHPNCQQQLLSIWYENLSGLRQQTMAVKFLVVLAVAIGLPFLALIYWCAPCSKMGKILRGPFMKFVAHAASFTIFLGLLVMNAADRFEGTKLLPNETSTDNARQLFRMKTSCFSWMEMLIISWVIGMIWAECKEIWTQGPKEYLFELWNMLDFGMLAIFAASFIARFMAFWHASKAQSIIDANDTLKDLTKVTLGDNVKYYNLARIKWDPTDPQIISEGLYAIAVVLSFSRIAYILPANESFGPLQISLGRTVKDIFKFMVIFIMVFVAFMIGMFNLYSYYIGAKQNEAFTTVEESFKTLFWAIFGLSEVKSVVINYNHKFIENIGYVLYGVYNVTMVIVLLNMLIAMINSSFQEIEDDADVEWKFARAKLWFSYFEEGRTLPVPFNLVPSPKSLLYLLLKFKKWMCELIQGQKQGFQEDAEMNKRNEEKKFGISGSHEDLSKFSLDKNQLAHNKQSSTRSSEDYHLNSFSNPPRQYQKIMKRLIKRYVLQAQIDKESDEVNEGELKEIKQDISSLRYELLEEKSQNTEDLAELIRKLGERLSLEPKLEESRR
TRPC4 block: blocks the mouse TRPC4 cation channel. HEK293 TRPC4beta/mu-opioid, DAMGO-evoked Fluo4 calcium flux; stronger effect = lower value. B-score at 10 µM. 300,000 compounds, 0.39% hits;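 active = B-score over 3 SD under the library average, no early fluorescence shift, positive overall ratio signal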
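Signal: kinetic Fluo4 fluorescence imaging of calcium influx. Material: stable TRPC4beta/mu-opioid receptor HEK293 cells. Probe or stimulus: DAMGO in two steps, submaximal then maximal.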
TRPC6 activator: activators of mouse TRPC6 channel. AID 2550. 310,000 compounds, 0.13% hits. B-score at 10 µM. HEK293-TRPC6 membrane potential dye fluorescence; stronger effect = higher value. Q61143;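 active = B-score of the integrated fluorescence ratio above library mean plus 3 SD, and starting fluorescence ratio within library mean plus 5 SD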;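 note: higher score means more depolarization so channel activation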
TRPC4 spec 2: mouse TRPC4 off-target activity of TRPC6 inhibitors, second screen; shares compounds with TRPC6 inhibitor; HEK293 TRPC4/MOR, membrane potential dye fluorescence; channel activated by saturating DAMGO dose; inhibition, % at 10 µM; 920 compounds, 42% hits;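 active = compounds whose fluorescence signal differed from control wells by over 3 SD, either direction, in both duplicate plates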
TRPC4 spec: tests whether TRPC6 inhibitors also affect mouse TRPC4 | shares compounds with TRPC6 inhibitor | HEK293 TRPC4/mu-opioid, membrane potential fluorescence | activity change, negative = inhibition, % at 10 µM | 920 compounds, 61% hits | AID 2777;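 active = rise or fall in signal beyond 3 SD of buffer-only wells in both replicate plates, either sign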;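 note: integrated kinetic ratio of fluorescence range over baseline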
HEK293 MPD ctr 2-1: parental HEK293 nonspecific activity of TRPC6 inhibitors, second screen; shares compounds with TRPC6 inhibitor; parental HEK293 membrane potential dye fluorescence; maximal acetylcholine challenge after compound addition; signal change vs control, % at 10 µM; 920 compounds, 31% hits; AID 2779;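 active = membrane potential signal moving either way by over 3 SD of the maximum-effect control, in both duplicate plates, meaning non-specific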
HEK293 MPD ctr-1: counter-screen for TRPC6 inhibitors: effect in parental HEK293 cells; shares compounds with TRPC6 inhibitor; parental HEK293 membrane potential dye fluorescence; membrane potential signal change, % at 10 µM; 920 compounds, 60% hits; AID 2780;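 active = membrane potential signal shifting up or down by more than 3 SD of buffer-only wells, on both duplicate plates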
HEK293 MPD ctr-2: checks TRPC6 modulator effects in parental HEK293 cells; membrane potential dye fluorescence; membrane potential signal change, % at 10 µM; shares compounds with TRPC6 inhibitor; 2,400 compounds, 51% hits;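 active = membrane potential signal moves up or down beyond 5 SD from buffer-only wells, on both duplicate plates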
HEK293 MPD ctr 2-2: second check of TRPC6 modulator effects in parental HEK293 cells. inhibition, % at 10 µM. membrane potential dye fluorescence; after compound, maximal acetylcholine stimulation. 2,400 compounds, 14% hits. AID 488926. shares compounds with TRPC6 inhibitor;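 active = membrane potential signal drops by more than 5 SD from the mean control signal, in both duplicate plates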;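 note: plate controls were acetylcholine ECmax control wells for no effect and buffer only wells for full effect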
TRPC4 ctr mod: tests whether TRPC6 modulators also affect mouse TRPC4; 2,400 compounds, 69% hits; HEK293 TRPC4/mu-opioid, membrane potential fluorescence; percent change from control (negative = decrease, positive = increase), % at 10 µM; shares compounds with TRPC6 inhibitor;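 active = membrane potential signal moved up or down beyond 5 SD of buffer control wells, in both duplicate plates, actives on both sides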;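 note: plate controls were assay buffer wells for no effect and DAMGO maximal-effect wells for full effect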
TRPC4/MOR inh 2: mouse TRPC4 off-target activity of TRPC6 modulators, second screen; shares compounds with TRPC6 inhibitor; HEK293 TRPC4/mu-opioid, membrane potential dye fluorescence; stimulated with maximal-effect DAMGO; inhibition, % at 10 µM; 2,400 compounds, 55% hits; AID 488928;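 active = drop in membrane potential signal beyond 5 SD of the control wells in both duplicate plates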;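 note: TRPC4 counter screen for TRPC6 hits run under conditions tuned for TRPC6 not TRPC4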
TRPC6 inh conf: confirmation of mouse TRPC6 inhibitors; HEK293-TRPC6, membrane potential dye, ACh-evoked depolarization; 3,300 compounds, 43% hits; inhibition, % at 10 µM; shares compounds with TRPC6 inhibitor;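 active = fluorescence ratio falls more than 5 SD below the full-stimulation control mean, in both duplicate runs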;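 note: integrated fluorescence ratio of peak minus minimum over baseline after agonist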
TRPC6 act confirm: mouse TRPC6 activator confirmation; shares compounds with TRPC6 inhibitor; activation, % at 10 µM; 2,800 compounds, 11% hits; HEK293-TRPC6 membrane potential dye fluorescence, FDSS; AID 488961;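 active = ratio signal rise beyond 5 SD above unstimulated control wells' mean, seen in both duplicate runs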;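 note: plate controls were buffer EC0 wells for no effect and acetylcholine ECmax response for full effect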
Numbers without * were called inactive; i = inactive; . = no result given.

SMILES	TRPC4 PAM	TRPC4 act	TRPC6 inhibitor	TRPC4 block	TRPC6 activator	HEK293 MPD ctr-2	HEK293 MPD ctr 2-2	TRPC4 ctr mod	TRPC4/MOR inh 2	TRPC6 inh conf	TRPC6 act confirm	others
CCOc1ccc(Nc2cc(C)nc3ccc(C)cc23)cc1	i	i	-6.41*	i	i	-135.0%*	i	-29.0%*	58.0%*	50.0%*	i
CN(c1ccccc1)S(=O)(=O)c1cccc(C(=O)N2CCN(c3ccccn3)CC2)c1	i	i	-7.22*	i	11.9*	143.5%*	i	37.5%*	i	64.0%*	94.0%*
CCCCOC(=O)c1ccc(NC(=O)c2ocnc2C)cc1	i	i	-6.68*	i	i	.	.	.	.	i	i	TRPC4 spec 2=i;TRPC4 spec=i;HEK293 MPD ctr 2-1=i;HEK293 MPD ctr-1=i
CCOC(=O)c1cnc2ccc(OCC)cc2c1NCCCN1CCOCC1	i	i	-6.07*	i	i	i	80.0%*	21.0%*	34.0%*	42.0%*	i
Cc1c(NC(=O)C2(c3ccc(Cl)cc3)CCCC2)c(=O)n(-c2ccccc2)n1C	i	i	-6.61*	i	i	.	.	.	.	i	i	TRPC4 spec 2=i;TRPC4 spec=i;HEK293 MPD ctr 2-1=i;HEK293 MPD ctr-1=i
CS(=O)(=O)N1CCN(c2ccc(NC(=O)c3cc4ccccc4o3)cc2)CC1	i	i	i	i	i	.	.	.	.	.	.
CC(CCc1ccccc1)NCc1cccc2ccccc12 (centres undefined)	i	i	-7.36*	i	i	.	.	.	.	67.0%*	.	TRPC4 spec 2=i;TRPC4 spec=32.0%*;HEK293 MPD ctr 2-1=i;HEK293 MPD ctr-1=14.7%*
CC1CC(C)(C)N(C(=O)CN2C(=O)c3ccccc3C2=O)c2ccccc21 (centres undefined)	i	158*	-5.06*	-7*	i	183.0%*	i	41.5%*	i	i	.
CCOc1ccccc1OCCCCCc1c(C)n[nH]c1C	i	i	i	i	i	.	.	.	.	.	.
N#CC1=C(N)S[C@@H](C(=O)c2ccc(F)cc2)[C@@H]1c1cccs1	i	i	-6.52*	i	i	i	i	i	i	i	i
N=c1c(C(=O)NCC2CCCO2)cc2c(=O)n3ccccc3nc2n1C1CCCC1 (centres undefined)	i	i	-5.92*	i	i	i	i	i	i	i	i
Fc1ccc(Cn2nnc3ccccc32)cc1	i	i	-7.91*	i	i	.	.	.	.	i	i	TRPC4 spec 2=i;TRPC4 spec=i;HEK293 MPD ctr 2-1=i;HEK293 MPD ctr-1=-0.6%*
CCOc1ccc(CCNC(=O)C2CCCN(c3nn4c(=O)cc(C)nc4s3)C2)cc1OCC (centres undefined)	i	i	i	i	i	.	.	.	.	.	.
CCOc1ccc(NC(=O)CC2C(=O)N(CC)C(=S)N2CCNC(C)=O)cc1 (centres undefined)	i	i	-5.5*	i	i	i	i	i	i	i	i
CCOC(=O)c1sc(NC(=O)CSc2n[nH]c(-c3ccncc3)n2)c(C#N)c1C	i	i	i	i	i	.	.	.	.	.	.
Cc1cc(C)c2cc3c(ccn3C3OC[C@H](O)[C@H](O)[C@H]3O)cc2n1 (some centres undefined)	i	i	-7.08*	i	i	i	i	-67.5%*	34.0%*	i	i
COCCNC(=O)c1cc2nc(-c3ccc(F)cc3)cc(C(F)(F)F)n2n1	i	i	i	i	i	.	.	.	.	.	.
CN1CCN(c2ccc(Cl)cc2NC(=O)c2ccc(=O)n(C)n2)CC1	i	i	-9.02*	i	i	-340.0%*	67.5%*	-59.0%*	54.0%*	52.0%*	i
Brc1ccsc1/C=N/Nc1ccccc1	i	i	i	i	i	.	.	.	.	.	.
COc1cccc(C2=NCCc3cc4c(cc32)OCO4)c1OC	i	i	i	i	i	.	.	.	.	.	.
Cc1nc2ccccc2c2oc(C(=O)N3CC(C)CC(C)C3)cc12 (centres undefined)	i	i	i	i	i	.	.	.	.	.	.
CN(C)/C=C1/OC(=O)C(C#N)=C1c1ccc(Cl)cc1	i	i	i	i	i	.	.	.	.	.	.
Cn1c(=O)[nH]c(Nc2ccccc2)c([N+](=O)[O-])c1=O	i	i	i	i	i	.	.	.	.	.	.
CC(C)(O)C#Cc1ccc(CN2CCCC(CO)(Cc3cccc(Cl)c3)C2)cc1 (centres undefined)	i	i	i	i	i	.	.	.	.	.	.
CN(C)C(C)(C)/C=C/C(O)(c1ccccc1)c1ccccc1	i	i	-8.04*	i	i	.	.	.	.	54.1%*	i	TRPC4 spec 2=i;TRPC4 spec=i;HEK293 MPD ctr 2-1=-7.0%*;HEK293 MPD ctr-1=0.3%*
CSc1nc(SCC(=O)NCC2CCCO2)c2c3c(sc2n1)CN(C)CC3 (centres undefined)	i	i	-4.99*	i	i	-134.5%*	i	-28.5%*	i	i	i
COc1ccc(CNC2CCCc3ccccc32)c(OC)c1 (centres undefined)	i	i	-6.02*	i	i	217.5%*	i	53.0%*	63.0%*	64.0%*	.
COC(=O)C1=C(C)N(Cc2ccccc2)C(=O)N[C@H]1c1ccccc1	i	i	i	i	i	.	.	.	.	.	.
